From ChEMBL document CHEMBL2346548, “Design, synthesis, and structure-activity relationship studies of tryptanthrins as antitubercular agents” (J Nat Prod, 2013)
≈ marks a conversion by molar mass, not a printed value.

What was measured:
[1] = Cmax in C57BL/6 mouse at 40 mg/kg, po formulated in 0.1% SLS; type: ADME, organism-based; design: dose 40 mg/kg, route oral; settings: in vivo
How it was run: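 Female C57BL/6 mice, single 40 mg/kg oral gavage; three mice per time point; plasma at 30 min to 24 h, LC-MS; noncompartmental parameters reported as means.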

[2] = AUC (0 to infinity) in C57BL/6 mouse at 40 mg/kg, po formulated in 0.1% SLS; type: ADME, organism-based; design: time infinity, dose 40 mg/kg, route oral; settings: plasma
[3] = Oral bioavailability in Sprague-Dawley rat at 20 mg/kg; type: ADME, organism-based; settings: in vivo
[4] = biological target: CYP2C9 (Homo sapiens, UniProt P11712); assay: Inhibition of human recombinant CYP2C9 at 10 uM incubated for 80 mins at 37 degC using 7-methoxy-4-trifluoromethylcoumarin substrate; type: ADME; settings: recombinant CYP2C9, probe 7-methoxy-4-trifluoromethylcoumarin
[5] = Permeability across basolateral to apical side in human Caco2 cells incubated for 1 hr at 37 degC by HPLC-MS/MS method; type: ADME, cell-based; settings: Caco-2
[6] = Permeability across apical to basolateral side in human Caco2 cells incubated for 1 hr at 37 degC by HPLC-MS/MS method; type: ADME, cell-based; settings: Caco-2
How it was run: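 TC7 (Caco-2 subclone) monolayer; 10 μM compound in 1% DMSO in HBSS-MES pH 6.5 on apical donor side, basolateral receiver pH 7.4; shaken 1 h at 37 °C; receiver sampled, HPLC-MS/MS; duplicate means.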

[7] = Solubility in simulated gastric fluid at pH 1.5 by HPLC method; type: physicochemical
How it was run: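 Compound at 200 μM final in 2% DMSO in simulated gastric fluid, shaken 24 h at room temperature; HPLC-photodiode array detection at 230 nm; duplicate means.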

[8] = Solubility in simulated intestinal fluid at pH 7.6 by HPLC method; type: physicochemical
How it was run: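 Simulated intestinal fluid medium; each analogue 200 μM final in 2% DMSO, shaken 24 h at room temperature, then HPLC with photodiode array read at 230 nm; duplicate, means given.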

[9] = Distribution coefficient, log D of the compound between n-octanol and PBS buffer at pH 7.4 incubated for 1 hr by shake flask method; type: physicochemical
How it was run: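 Partition between n-octanol and PBS pH 7.4 after 1 h shaking at room temperature; phases analysed by HPLC with photodiode detection; logD = log10 of organic/aqueous amount.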

[10] = Efflux ratio in human Caco2 cells incubated for 1 hr at 37 degC by HPLC-MS/MS method; type: ADME, cell-based; settings: Caco-2
[11] = system: Salmonella typhimurium; assay: Mutagenicity in Salmonella typhimurium TA100 assessed as mean revertant colonies at 0.25 to 240 ug/well in presence of rat liver S9 fraction; type: toxicity, organism-based; settings: salmonella enterica subsp. enterica serovar typhimurium
How it was run: (§1)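 MicroAmes: strains preincubated with or without Aroclor-induced rat liver S9, duplicate wells, six concentrations 0.25–250 μg equivalents/well; DMSO vehicle, 4-nitroquinoline-N-oxide (−S9) and 2-aminoanthracene (+S9) positive controls; revertant colonies counted; cytotoxicity noted as reduced revertants or background lawn; precipitation recorded.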

[12] = system: Salmonella typhimurium; assay: Mutagenicity in Salmonella typhimurium TA100 assessed as mean revertant colonies at 0.25 to 240 ug/well in absence of rat liver S9 fraction; type: toxicity, organism-based; settings: salmonella enterica subsp. enterica serovar typhimurium; how it was run: as §1

Chain of CYP2C9 (P11712 whole entry): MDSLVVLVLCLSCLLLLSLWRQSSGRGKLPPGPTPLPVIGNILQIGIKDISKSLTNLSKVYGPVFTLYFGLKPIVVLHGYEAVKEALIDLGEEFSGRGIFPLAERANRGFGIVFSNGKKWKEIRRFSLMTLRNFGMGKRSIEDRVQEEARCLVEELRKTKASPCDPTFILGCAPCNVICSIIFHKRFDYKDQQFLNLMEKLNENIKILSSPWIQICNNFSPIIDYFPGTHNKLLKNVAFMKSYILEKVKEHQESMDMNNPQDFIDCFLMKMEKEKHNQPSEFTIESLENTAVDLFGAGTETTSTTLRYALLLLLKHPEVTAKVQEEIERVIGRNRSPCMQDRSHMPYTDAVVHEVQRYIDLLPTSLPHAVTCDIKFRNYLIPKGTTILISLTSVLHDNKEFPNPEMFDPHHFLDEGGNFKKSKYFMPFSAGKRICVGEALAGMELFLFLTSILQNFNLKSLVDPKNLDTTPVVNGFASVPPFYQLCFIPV

## O=C1C2=Nc3ccccc3CN2c2ccc(Cl)cc21
[1]
  Cmax: 197 ng/mL
[2]
  AUC(0-inf): 1400 ng·h/mL
[3]
  bioavailability: 8%
[4]
  inhibition at 80 min, 10 µM: 27%
[5]
  Papp B→A at 1 h: 20.8 ×10⁻⁶ cm/s
[6]
  Papp A→B at 1 h: 60.8 ×10⁻⁶ cm/s
[7]
  solubility: 79.2 µM (≈ 21.3 µg/mL)
[8]
  solubility: 19.3 µM (≈ 5.19 µg/mL)
[9]
  logD at 1 h: 3.37
[10]
  efflux ratio at 1 h: > 1
[11]
  Activity: Non-toxic
[12]
  Activity: Non-toxic
